Laboratory results as given in ChEMBL document CHEMBL1681666, “Synthesis and in vitro screening of novel N-benzyl aplysinopsin analogs as potential anticancer agents” (2011).

What was measured:
Type in all cases: functional
MDA-MB-468 = assay: Anticancer activity against human MDA-MB-468 cells
In short: (§1)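 NCI 60-cell human tumour panel (leukemia, lung, colon, CNS, melanoma, ovarian, renal, prostate, breast). A first-stage single-dose screen at 10 µM was run. Compounds giving over 60% growth inhibition in at least eight lines went on to a five-dose response. Effect was plotted against log10 molar concentration per line. GI50 is the concentration giving 50% reduction in net protein increase versus control cells. LC50 is the concentration lethal to 50% of cells.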

KM12 = assay: Anticancer activity against human KM12 cells; in short: as §1
OVCAR-5 = assay: Anticancer activity against human OVCAR5 cells; in short: as §1
HL-60(TB) = assay: Anticancer activity against human HL-60(TB) cells; in short: as §1
OVCAR-8 = assay: Anticancer activity against human OVCAR8 cells; in short: as §1
A498 = assay: Anticancer activity against human A498 cells; in short: as §1
SK-MEL-5 = assay: Anticancer activity against human SK-MEL-5 cells; in short: as §1
HT-29 = assay: Anticancer activity against human HT-29 cells; in short: as §1
NCI-H460 = assay: Anticancer activity against human NCI-H460 cells; in short: as §1
HOP-62 = assay: Anticancer activity against human HOP62 cells; in short: as §1
SF-268 = assay: Anticancer activity against human SF268 cells; in short: as §1
OVCAR-3 = assay: Anticancer activity against human OVCAR3 cells; in short: as §1
UO-31 = assay: Anticancer activity against human UO31 cells
In short: (§2)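 NCI 60-cell-line panel. A single-dose (10 µM) prescreen was run first. Compounds giving over 60% growth inhibition in at least eight lines then went to five-dose response studies. Dose-response curves of effect versus log10 concentration. GI50 is the molar concentration giving a 50% reduction in net protein increase versus control cells. LC50 is the concentration lethal to 50% of cells.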

ACHN = assay: Anticancer activity against human ACHN cells; in short: as §1
SK-MEL-2 = assay: Anticancer activity against human SK-MEL-2 cells; in short: as §1
MDA-MB-435 = assay: Anticancer activity against human MDA-MB-435 cells; in short: as §1
RXF 393 = assay: Anticancer activity against human RXF393 cells; in short: as §1
MDA-MB-231 = assay: Anticancer activity against human MDA-MB-231 cells; in short: as §1
SNB-19 = assay: Anticancer activity against human SNB19 cells; in short: as §1
CAKI-1 = assay: Anticancer activity against human Caki1 cells; in short: as §1
[1] = Anticancer activity against human […] cells; in short: as §1
PC-3 = assay: Anticancer activity against human PC3 cells; in short: as §1
SF-539 = assay: Anticancer activity against human SF539 cells; in short: as §1
[2] = Anticancer activity against human Hs 578T cells; in short: as §1
SK-MEL-28 = assay: Anticancer activity against human SK-MEL-28 cells; in short: as §1
NCI-H226 = assay: Anticancer activity against human NCI-H226 cells; in short: as §1
SK-OV-3 = assay: Anticancer activity against human SKOV3 cells; in short: as §1
NCI-H23 = assay: Anticancer activity against human NCI-H23 cells; in short: as §1
SNB-75 = assay: Anticancer activity against human SNB75 cells; in short: as §2
SF-295 = assay: Anticancer activity against human SF295 cells; in short: as §1
M14 = assay: Anticancer activity against human M14 cells; in short: as §1
T47D = assay: Anticancer activity against human T47D cells; in short: as §2
UACC-62 = assay: Anticancer activity against human UACC62 cells; in short: as §2
COLO 205 = assay: Anticancer activity against human COLO205 cells; in short: as §1
IGROV-1 = assay: Anticancer activity against human IGROV1 cells; in short: as §1
MOLT-4 = assay: Anticancer activity against human MOLT4 cells; in short: as §1
CCRF-CEM = assay: Anticancer activity against human CCRF-CEM cells; in short: as §1
TK-10 = assay: Anticancer activity against human TK10 cells; in short: as §2
[3] = Anticancer activity against human NCI/ADR cells; details: NCI/ADR-RES; in short: as §1
A549 = assay: Anticancer activity against human A549 cells; in short: as §1
SW-620 = assay: Anticancer activity against human SW620 cells; in short: as §2
Malme-3M = assay: Anticancer activity against human MALME-3M cells; in short: as §1
EKVX = assay: Anticancer activity against human EKVX cells; in short: as §1
K562 = assay: Anticancer activity against human K562 cells; in short: as §1
LOX IMVI = assay: Anticancer activity against human LOXIMVI cells; in short: as §1
U-251 = assay: Anticancer activity against human U251 cells; in short: as §2
HCT-116 = assay: Anticancer activity against human HCT116 cells; in short: as §1
UACC-257 = assay: Anticancer activity against human UACC257 cells; in short: as §2
BT-549 = assay: Anticancer activity against human BT549 cells; in short: as §1
786-0 = assay: Anticancer activity against human 786-0 cells; in short: as §1
MCF7 = assay: Anticancer activity against human MCF7 cells; in short: as §1
HCC 2998 = assay: Anticancer activity against human HCC2998 cells; in short: as §1
NCI-H322M = assay: Anticancer activity against human NCI-H322M cells; in short: as §1
SN12C = assay: Anticancer activity against human SN12C cells; in short: as §1
OVCAR-4 = assay: Anticancer activity against human OVCAR4 cells; in short: as §1
[4] = read-out: LC50 (the source's name)

COC(=O)c1ccc2c(/C=C3\NC(=O)NC3=O)cn(Cc3ccc(C#N)cc3)c2c1 gave a GI50 (MDA-MB-468) of 4.14 µM, a CC50 (MDA-MB-468; [4]) greater than 100 µM and a GI50 (KM12) of 3.73 µM. It also gave a CC50 (KM12; [4]) greater than 100 µM, a GI50 (OVCAR-5) of 5.51 µM and a CC50 (OVCAR-5; [4]) greater than 100 µM. The GI50 (HL-60(TB)) was 2540 nM, the CC50 (HL-60(TB); [4]) was greater than 100 µM and the GI50 (OVCAR-8) was 3.75 µM. For the same molecule, the CC50 (OVCAR-8; [4]) was greater than 100 µM, the GI50 (A498) was 550 nM and the CC50 (A498; [4]) was greater than 100 µM. For the same molecule, the GI50 (SK-MEL-5) was 3.25 µM, the CC50 (SK-MEL-5; [4]) was greater than 100 µM and the GI50 (HT-29) was 5.99 µM. For the same molecule, the CC50 (HT-29; [4]) was greater than 100 µM, the GI50 (NCI-H460) was 2910 nM and the CC50 (NCI-H460; [4]) was greater than 100 µM. For the same molecule, the GI50 (HOP-62) was 3.58 µM, the CC50 (HOP-62; [4]) was 73 µM and the GI50 (SF-268) was 4.22 µM. The CC50 (SF-268; [4]) was greater than 100 µM, the GI50 (OVCAR-3) was 2050 nM and the CC50 (OVCAR-3; [4]) was greater than 100 µM. For the same molecule, the GI50 (UO-31) was 2700 nM, the CC50 (UO-31; [4]) was greater than 100 µM and the GI50 (ACHN) was 2080 nM. The CC50 (ACHN; [4]) was greater than 100 µM, the GI50 (SK-MEL-2) was 300 nM and the CC50 (SK-MEL-2; [4]) was 30.6 µM. For the same molecule, the GI50 (MDA-MB-435) was 2760 nM, the CC50 (MDA-MB-435; [4]) was greater than 100 µM and the GI50 (RXF 393) was 580 nM. It also gave a CC50 (RXF 393; [4]) greater than 100 µM, a GI50 (MDA-MB-231) of 3.32 µM and a CC50 (MDA-MB-231; [4]) greater than 100 µM. The GI50 (SNB-19) was 3.77 µM, the CC50 (SNB-19; [4]) was greater than 100 µM and the GI50 (CAKI-1) was 2740 nM. It also gave a CC50 (CAKI-1; [4]) greater than 100 µM, a GI50 [1] of 3.61 µM and a CC50 [1, 4] greater than 100 µM. It also gave a GI50 (PC-3) of 2440 nM, a CC50 (PC-3; [4]) greater than 100 µM and a GI50 (SF-539) of 2390 nM. It also gave a CC50 (SF-539; [4]) greater than 100 µM, a GI50 [2] of 970 nM and a CC50 [2, 4] greater than 100 µM. It also gave a GI50 (SK-MEL-28) of 3.79 µM, a CC50 (SK-MEL-28; [4]) greater than 100 µM and a GI50 (NCI-H226) of 5.94 µM. It also gave a CC50 (NCI-H226; [4]) greater than 100 µM, a GI50 (SK-OV-3) of 860 nM and a CC50 (SK-OV-3; [4]) of 79.8 µM. The GI50 (NCI-H23) was 4.07 µM, the CC50 (NCI-H23; [4]) was greater than 100 µM and the GI50 (SNB-75) was 4.6 µM. The CC50 (SNB-75; [4]) was greater than 100 µM, the GI50 (SF-295) was 3.09 µM and the CC50 (SF-295; [4]) was greater than 100 µM. It also gave a GI50 (M14) of 1430 nM, a CC50 (M14; [4]) greater than 100 µM and a GI50 (T47D) of 1500 nM. It also gave a CC50 (T47D; [4]) greater than 100 µM, a GI50 (UACC-62) of 1270 nM and a CC50 (UACC-62; [4]) of 51 µM. For the same molecule, the GI50 (COLO 205) was 3.16 µM, the CC50 (COLO 205; [4]) was greater than 100 µM and the GI50 (IGROV-1) was 660 nM. It also gave a CC50 (IGROV-1; [4]) greater than 100 µM, a GI50 (MOLT-4) of 1380 nM and a CC50 (MOLT-4; [4]) greater than 100 µM. For the same molecule, the GI50 (CCRF-CEM) was 3.06 µM, the CC50 (CCRF-CEM; [4]) was greater than 100 µM and the GI50 (TK-10) was 3.87 µM. The CC50 (TK-10; [4]) was greater than 100 µM, the GI50 [3] was greater than 100 µM and the CC50 [3, 4] was greater than 100 µM. For the same molecule, the GI50 (A549) was 4.44 µM, the CC50 (A549; [4]) was greater than 100 µM and the GI50 (SW-620) was 2270 nM. For the same molecule, the CC50 (SW-620; [4]) was greater than 100 µM, the GI50 (Malme-3M) was 2010 nM and the CC50 (Malme-3M; [4]) was greater than 100 µM. The GI50 (EKVX) was 4.22 µM, the CC50 (EKVX; [4]) was greater than 100 µM and the GI50 (K562) was 970 nM. The CC50 (K562; [4]) was greater than 100 µM, the GI50 (LOX IMVI) was 1430 nM and the CC50 (LOX IMVI; [4]) was greater than 100 µM. It also gave a GI50 (U-251) of 2030 nM, a CC50 (U-251; [4]) of 59.1 µM and a GI50 (HCT-116) of 1210 nM. It also gave a CC50 (HCT-116; [4]) greater than 100 µM, a GI50 (UACC-257) of 4.2 µM and a CC50 (UACC-257; [4]) greater than 100 µM. It also gave a GI50 (BT-549) of 1240 nM, a CC50 (BT-549; [4]) greater than 100 µM and a GI50 (786-0) of 2360 nM. It also gave a CC50 (786-0; [4]) greater than 100 µM, a GI50 (MCF7) of 3.55 µM and a CC50 (MCF7; [4]) greater than 100 µM. The GI50 (HCC 2998) was 2430 nM, the CC50 (HCC 2998; [4]) was 85 µM and the GI50 (NCI-H322M) was 720 nM. For the same molecule, the CC50 (NCI-H322M; [4]) was greater than 100 µM, the GI50 (SN12C) was 2800 nM and the CC50 (SN12C; [4]) was greater than 100 µM. For the same molecule, the GI50 (OVCAR-4) was 4.13 µM and the CC50 (OVCAR-4; [4]) was greater than 100 µM.
